The results in this text go back to ChEMBL document CHEMBL1122360, “Inhibitors of gastric acid secretion: antisecretory 2-pyridylurea derivatives” (1983).

The subject of test [1] is Canis familiaris. In words: Inhibition of gastric acid secretion at 40 mg/kg oral administration to dogs. The format is functional. The following applies: Canis lupus familiaris, Stomach. In outline: (§1)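 Unanesthetized female beagle dogs with chronic gastric fistula; compound in 50 mL aqueous 1% methylcellulose delivered into stomach via fistula cannula 60 min before gastrin tetrapeptide (64 μg/kg sc, maximal secretory dose). Gastric output drained by gravity over three 30-min periods; acid concentration by titration to pH 7 with 0.01 N NaOH; percent decrease in acid concentration versus placebo trial in same animal; dose as base weight.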

Test [2] relates to Canis familiaris. Put plainly: Inhibition of gastric acid secretion at 20 mg/kg oral administration to dogs. The following applies: Canis lupus familiaris, Stomach. The format is functional. In outline: as §1
Test [3] relates to Canis familiaris. Put plainly: Inhibition of gastric acid secretion at 10 mg/kg oral administration to dogs. The format is functional. To be noted: Canis lupus familiaris, Stomach. In outline:
as §1

Test [4] has as its system Canis familiaris. Put plainly: Inhibition of gastric acid secretion at 40 mg/kg oral administration to dogs; Compound is CNS (central nervous system) effective. The format is functional, organism-based. Further details: dose 40 mg/kg. To be noted: Canis lupus familiaris, Stomach. In outline:
as §1

The subject of test [5] is Canis familiaris. Put plainly: Volume of histamine stimulated inhibition of gastric secretion when administered perorally in dogs. To be noted: Canis lupus familiaris, Stomach, po. The format is functional. The procedure, abridged:
(§2)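 Unanesthetized female beagle dogs with chronic gastric fistula; compound in 50 mL 1% aqueous methylcellulose given into stomach via fistula cannula 60 min before stimulant (gastrin tetrapeptide 64 μg/kg sc, or histamine dihydrochloride 64 μg base/kg sc). Output drained by gravity, three 30-min periods; volume measured, acid concentration titrated to pH 7 with 0.01 N NaOH, output = volume × concentration. Percent change vs placebo trial in same dog.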

The subject of test [6] is Canis familiaris. In words: Acid concentration of histamine stimulated inhibition of gastric secretion when administered perorally in dogs. To be noted: Canis lupus familiaris, Stomach, po. The format is functional. The procedure, abridged:
as §2

In test [7] the test system is Canis familiaris. Put plainly: Acid output of gastrin tetrapeptide stimulated inhibition of gastric secretion when administered perorally in dogs. The format is functional. The following applies: Canis lupus familiaris, Stomach, po. In outline:
as §2

In test [8] the test system is Canis familiaris. Put plainly: Acid output of histamine stimulated inhibition of gastric secretion when administered perorally in dogs. The format is functional. To be noted: Canis lupus familiaris, Stomach, po. In outline: as §2
The subject of test [9] is Canis familiaris. In words: Volume of gastrin tetrapeptide stimulated inhibition of gastric secretion when administered perorally in dogs. The format is functional. The following applies: Canis lupus familiaris, Stomach, po. In outline:
as §2

Test [10] has as its system Canis familiaris. In words: Acid concentration of gastrin tetrapeptide stimulated inhibition of gastric secretion when administered perorally in dogs. The format is functional. The following applies: Canis lupus familiaris, Stomach, po. The procedure, abridged:
as §2

Take `Cc1cc(C)nc(N(CCNC(C)C)C(=O)N(C)C)c1`: testing at 40 mg/kg in the test on Canis familiaris [1] gave an inhibition in vivo of 42%. The molecule also came in with an inhibition in vivo at 20 mg/kg with Canis familiaris [2] of 33%.

In the test on Canis familiaris [3], `Cc1cc(C)nc(N(CCN(C)C)C(=O)N(C)C)c1` showed an inhibition in vivo at 10 mg/kg of 14%. In addition, at 40 mg/kg the inhibition in vivo in the test with Canis familiaris [1] was 58%. Besides, the inhibition in vivo at 20 mg/kg in the test with Canis familiaris [2] came to 58%.

In the test with Canis familiaris [1], `Cc1ccc(N(CCN(C(C)C)C(C)C)C(=O)N(C)C)nc1` had an inhibition in vivo at 40 mg/kg of 33%. The same molecule had an inhibition in vivo at 20 mg/kg in the test on Canis familiaris [2] of 19%.

On to `Cc1ccnc(N(CCN(C(C)C)C(C)C)C(=O)N(C)C)c1`, for which at 10 mg/kg the inhibition in vivo in the test on Canis familiaris [3] was 79%. The same molecule returned an inhibition in vivo at 20 mg/kg in the test with Canis familiaris [2] of 95%.

For the molecule `CCCN(CCC)CCN(C(=O)N(C)C)c1cc(C)cc(C)n1`, in the test with Canis familiaris [1], testing at 40 mg/kg gave an inhibition in vivo of 93%. The same molecule had an inhibition in vivo at 20 mg/kg in the test on Canis familiaris [2] of 22%.

In turn, `Cc1cc(C)nc(N(CCCN(C(C)C)C(C)C)C(=O)N(C)C)c1` returned an inhibition in vivo at 40 mg/kg with Canis familiaris [1] of 35%. In the test with Canis familiaris [2], this molecule yielded an inhibition in vivo at 20 mg/kg of 0%.

For the molecule `Cc1cc(Cl)nc(N(CCN(C(C)C)C(C)C)C(=O)N(C)C)c1`, in the test with Canis familiaris [3], testing at 10 mg/kg gave an inhibition in vivo of 52%. The molecule further registered an inhibition in vivo at 20 mg/kg in the test on Canis familiaris [2] of 71%.

In the test on Canis familiaris [3], `COc1ccnc(N(CCN(C(C)C)C(C)C)C(=O)N(C)C)c1` showed an inhibition in vivo at 10 mg/kg of 64%. The same molecule had an inhibition in vivo at 20 mg/kg in the test on Canis familiaris [2] of 84%.

In the test with Canis familiaris [1], `Cc1cc(C)nc(N(CCCCN(C(C)C)C(C)C)C(=O)N(C)C)c1` yielded an inhibition in vivo at 40 mg/kg of 3%. The inhibition in vivo at 20 mg/kg in the test with Canis familiaris [2] was 5%.

For the molecule `Cc1cc(C)nc(N(CCN(C(C)C)C(C)C)C(N)=O)c1`, the inhibition in vivo at 20 mg/kg in the test with Canis familiaris [2] came out at 18%. In addition, in the test with Canis familiaris [4], the inhibition result is reported as “CNS effect”.

In the case of `CN/C(=N\CCSCc1nc[nH]c1C)NC#N` [CIMETIDINE], the ED50 with Canis familiaris [5] was found to be 3.5 mg/kg; in the test on Canis familiaris [6], 5 mg/kg; with Canis familiaris [7], 3.6 mg/kg; in the test with Canis familiaris [8] it was 2.6 mg/kg; in the test with Canis familiaris [9], 3.9 mg/kg; in the test on Canis familiaris [10], 6.4 mg/kg.

Molecule `CNC(=O)N(CCN(C(C)C)C(C)C)c1cc(C)cc(C)n1` registered an inhibition in vivo at 20 mg/kg in the test on Canis familiaris [2] of 44%. Moreover, the inhibition result with Canis familiaris [4] is listed as “CNS effect”.

The molecule `CC(C)N(CCN(C(=O)N(C)C)c1ccccn1)C(C)C` yielded an inhibition in vivo at 40 mg/kg in the test on Canis familiaris [1] of 82%. This molecule also gave an inhibition in vivo at 20 mg/kg in the test with Canis familiaris [2] of 17%.

In turn, `Cc1cccc(N(CCN(C(C)C)C(C)C)C(=O)N(C)C)n1` showed an inhibition in vivo at 10 mg/kg in the test on Canis familiaris [3] of 54%. Further, the inhibition in vivo at 20 mg/kg in the test on Canis familiaris [2] is 87%.

In the test on Canis familiaris [3], `CC(C)N(CCN(C(=O)N(C)C)c1ccc(Cl)cn1)C(C)C` showed an inhibition in vivo at 10 mg/kg of 44%. In the test with Canis familiaris [2], the inhibition in vivo at 20 mg/kg amounted to 63%.

`CC(C)N(CCN(C(=O)N(C)C)c1cccc(Cl)n1)C(C)C` yielded an inhibition in vivo at 20 mg/kg with Canis familiaris [2] of 78%.

In the test on Canis familiaris [3], `Cc1cc(N(CCN(C(C)C)C(C)C)C(=O)N(C)C)nc(C)c1Cl` had an inhibition in vivo at 10 mg/kg of 62%. The same molecule yielded an inhibition in vivo at 20 mg/kg with Canis familiaris [2] of 95%.

Take `CNCCN(C(=O)N(C)C)c1cc(C)cc(C)n1`: the inhibition in vivo at 40 mg/kg in the test with Canis familiaris [1] stood at 20%.

In the test on Canis familiaris [3], `Cc1cc(C)nc(N(CCN(C(C)C)C(C)C)C(=O)N(C)C)c1.Cl` returned an inhibition in vivo at 10 mg/kg of 70%. The ED50 in the test on Canis familiaris [5] was determined as 12.6 mg/kg; with Canis familiaris [6], 9.6 mg/kg; in the test with Canis familiaris [7], 3.3 mg/kg; in the test on Canis familiaris [8] it was 5.1 mg/kg; in the test with Canis familiaris [9], 3.8 mg/kg; with Canis familiaris [10], 6.8 mg/kg. In the test with Canis familiaris [2], this molecule displayed an inhibition in vivo at 20 mg/kg of 100%.
